ChEMBL document CHEMBL1137481, “Discovery of platelet-type 12-human lipoxygenase selective inhibitors by high-throughput screening of structurally diverse libraries” (Bioorg Med Chem, 2007)

Columns and labels:
[1] = target: T1, Polyunsaturated fatty acid lipoxygenase ALOX12 (Homo sapiens, UniProt P18054); assay: Inhibition of human 12-hLO
T1 sequence (P18054 whole entry): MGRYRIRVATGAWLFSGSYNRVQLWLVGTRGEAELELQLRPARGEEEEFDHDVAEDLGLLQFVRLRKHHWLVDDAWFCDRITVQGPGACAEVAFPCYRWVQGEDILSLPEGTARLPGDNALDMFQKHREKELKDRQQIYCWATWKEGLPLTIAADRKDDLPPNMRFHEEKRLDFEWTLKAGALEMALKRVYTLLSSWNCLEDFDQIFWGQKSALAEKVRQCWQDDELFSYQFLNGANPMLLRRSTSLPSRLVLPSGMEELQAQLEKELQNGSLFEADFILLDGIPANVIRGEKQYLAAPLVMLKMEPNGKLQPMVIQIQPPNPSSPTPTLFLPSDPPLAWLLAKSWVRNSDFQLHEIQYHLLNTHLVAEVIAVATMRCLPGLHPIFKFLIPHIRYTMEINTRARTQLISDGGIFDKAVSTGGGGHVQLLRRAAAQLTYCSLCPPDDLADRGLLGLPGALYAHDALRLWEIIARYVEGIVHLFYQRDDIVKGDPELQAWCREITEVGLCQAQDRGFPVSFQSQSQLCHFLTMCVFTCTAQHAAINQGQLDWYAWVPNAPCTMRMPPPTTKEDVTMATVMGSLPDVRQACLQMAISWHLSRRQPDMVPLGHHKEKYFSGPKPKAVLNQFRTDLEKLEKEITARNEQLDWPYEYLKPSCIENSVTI
Summary of the method: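 Rate from conjugated diene formation at 234 nm, room temperature (23 °C), stirred 2 mL reactions. 12-hLO (N-terminal His6-tagged, ~40 nM) with arachidonic acid in 25 mM Hepes pH 8, 0.01% Triton X-100. 15-hLO-1 (His6-tagged, ~40 nM) with linoleic acid, 15-hLO-2 (1 µM, SF9-expressed) with arachidonic acid, both in 25 mM Hepes pH 7.5, 0.01% Triton X-100. Rates at various inhibitor concentrations fit to saturation curve for IC50.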

[2] = target: T2, Polyunsaturated fatty acid lipoxygenase ALOX15 (Homo sapiens, UniProt P16050); assay: Inhibition of human 15-hLO1
T2 sequence (P16050 whole entry): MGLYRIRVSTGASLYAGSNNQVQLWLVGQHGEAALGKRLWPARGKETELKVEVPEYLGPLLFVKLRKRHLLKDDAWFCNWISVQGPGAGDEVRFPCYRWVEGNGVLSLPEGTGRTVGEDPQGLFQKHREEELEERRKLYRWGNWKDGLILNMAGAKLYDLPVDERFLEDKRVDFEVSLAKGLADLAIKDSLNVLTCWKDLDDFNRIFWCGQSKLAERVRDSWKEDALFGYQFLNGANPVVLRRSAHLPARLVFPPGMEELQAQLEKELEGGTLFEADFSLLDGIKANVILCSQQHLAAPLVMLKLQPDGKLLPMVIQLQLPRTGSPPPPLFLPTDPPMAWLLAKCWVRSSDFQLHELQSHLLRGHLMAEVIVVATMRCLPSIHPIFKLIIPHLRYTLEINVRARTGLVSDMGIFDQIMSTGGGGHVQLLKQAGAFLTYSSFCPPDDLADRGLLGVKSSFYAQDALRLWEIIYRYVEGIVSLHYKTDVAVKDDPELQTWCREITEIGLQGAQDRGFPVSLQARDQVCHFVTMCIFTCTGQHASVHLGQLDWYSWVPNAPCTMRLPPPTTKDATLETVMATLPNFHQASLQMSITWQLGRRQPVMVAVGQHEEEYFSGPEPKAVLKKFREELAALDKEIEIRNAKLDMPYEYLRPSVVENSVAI

Homo sapiens = organism: Homo sapiens; assay: Selectivity for 12-hLO over 15-hLO1
Summary of the method: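 Ratio of IC50 for 15-hLO-1 over IC50 for 12-hLO. Both come from the 234 nm conjugated-diene rate assay: 12-hLO with arachidonic acid at pH 8, 15-hLO-1 with linoleic acid at pH 7.5, 0.01% Triton X-100, 23 °C. IC50 taken from saturation-curve fits.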

[3] = target: T3, Polyunsaturated fatty acid lipoxygenase ALOX12 (Homo sapiens) (UniProt P18054); assay: Inhibition of human 12-hLO at 40 uM by HTP assay
T3 sequence (whole entry): T1 sequence (P18054 whole entry)
Summary of the method: (§1)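 384-well xylenol orange endpoint assay. 30 µM substrate (arachidonic acid for 12-hLO in 25 mM Hepes pH 8.0; linoleic acid for 15-hLO-1 in 25 mM HEPES pH 7.5), 0.1% Triton X-100. Inhibitor at 40 µM final from DMSO. Reactions started with ~40 nM enzyme and stopped at ~35% completion with 100 µM xylenol orange and 150 µM ferrous ammonium sulfate in 25 mM H2SO4. Read at 560 nm after 30 min dark shaking. Triplicate, normalised to no-enzyme and DMSO controls.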

[4] = target: T3, Polyunsaturated fatty acid lipoxygenase ALOX12 (Homo sapiens); assay: Inhibition of human 12-hLO at 10 uM by MI assay
Summary of the method: (§2)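 One-point manual continuous assay at 23 °C, stirred, following conjugated diene at 234 nm. 12-hLO (~40 nM, His6-tagged) with arachidonic acid in 25 mM Hepes pH 8, 0.01% Triton X-100. 15-hLO-1 (~40 nM) with linoleic acid in 25 mM Hepes pH 7.5, 0.01% Triton X-100. 10 µM inhibitor.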

[5] = target: T4, Polyunsaturated fatty acid lipoxygenase ALOX15 (Homo sapiens) (UniProt P16050); assay: Inhibition of human 15-hLO1 at 40 uM by HTP assay; summary of the method: as §1
T4 sequence (whole entry): T2 sequence (P16050 whole entry)

[6] = target: T4, Polyunsaturated fatty acid lipoxygenase ALOX15 (Homo sapiens); assay: Inhibition of human 15-hLO1 at 10 uM by MI assay; summary of the method: as §2

Row | IC50 [1] [µM] | inhibition [3] [%] | inhibition [4] [%] | inhibition [5] [%] | inhibition [6] [%] | SMILES | Ki [1] [µM] | Ki [2] [µM] | Ratio Ki (Homo sapiens)
1 |  |  |  |  |  | C[C@H](NC(=O)[C@H](C[C@H](C)C(Cl)(Cl)Cl)N(C)C(=O)C[C@H](C)C(Cl)(Cl)Cl)c1nccs1 [DYSIDENIN] | 9 | 8 | 1
2 | 0.58 | 47 | 100 | 12 | 36 | COc1c(O)cc2oc3cc(O)c(CC=C(C)C)c(O)c3c(=O)c2c1CC=C(C)C [MANGOSTIN] |  |  | 
3 | 0.21 | 70 | 100 | 37 | 36 | Oc1c(Cl)cc(C(c2cc(Cl)c(O)c(Cl)c2)C(c2cc(Cl)c(O)c(Cl)c2)c2cc(Cl)c(O)c(Cl)c2)cc1Cl |  |  | 
4 | 0.15 | 46 | 88 | 0 | 0 | O=C(O)c1cc(C(=O)C(=O)c2cc(C(=O)O)c(O)c3ccccc23)c2ccccc2c1O |  |  | 
5 |  | 71 | 0 | 39 | 0 | Oc1cccc2ccc(SSc3ccc4cccc(O)c4n3)nc12 |  |  | 

Row | SMILES | IC50 [1] [µM] | inhibition [3] [%] | inhibition [4] [%] | inhibition [5] [%] | inhibition [6] [%] | Ki [1] [µM] | Ki [2] [µM] | Ratio Ki (Homo sapiens)
6 | C[C@H](c1nccs1)N(C)C(=O)[C@H](C[C@H](C)C(Cl)(Cl)Cl)NC(=O)C[C@H](C)C(Cl)(Cl)Cl [NEODYSIDENIN] | > 100 |  |  |  |  | 17 |  | 
